Measured values as given in ChEMBL document CHEMBL3120138, “Glucocorticoid receptor modulators informed by crystallography lead to a new rationale for receptor selectivity, function, and implications for structure-based design” (J Med Chem, 2014).
Activity calls are given as the source filed them. The rule behind the calls is not given here.

Legend:
Androgen receptor = molecular target: T1, Androgen receptor (Homo sapiens, UniProt P10275); test: Displacement of [3H]-methyltrienolone from human androgen receptor expressed in HEK293 cells; type: cell-based
T1 sequence (P10275 whole entry): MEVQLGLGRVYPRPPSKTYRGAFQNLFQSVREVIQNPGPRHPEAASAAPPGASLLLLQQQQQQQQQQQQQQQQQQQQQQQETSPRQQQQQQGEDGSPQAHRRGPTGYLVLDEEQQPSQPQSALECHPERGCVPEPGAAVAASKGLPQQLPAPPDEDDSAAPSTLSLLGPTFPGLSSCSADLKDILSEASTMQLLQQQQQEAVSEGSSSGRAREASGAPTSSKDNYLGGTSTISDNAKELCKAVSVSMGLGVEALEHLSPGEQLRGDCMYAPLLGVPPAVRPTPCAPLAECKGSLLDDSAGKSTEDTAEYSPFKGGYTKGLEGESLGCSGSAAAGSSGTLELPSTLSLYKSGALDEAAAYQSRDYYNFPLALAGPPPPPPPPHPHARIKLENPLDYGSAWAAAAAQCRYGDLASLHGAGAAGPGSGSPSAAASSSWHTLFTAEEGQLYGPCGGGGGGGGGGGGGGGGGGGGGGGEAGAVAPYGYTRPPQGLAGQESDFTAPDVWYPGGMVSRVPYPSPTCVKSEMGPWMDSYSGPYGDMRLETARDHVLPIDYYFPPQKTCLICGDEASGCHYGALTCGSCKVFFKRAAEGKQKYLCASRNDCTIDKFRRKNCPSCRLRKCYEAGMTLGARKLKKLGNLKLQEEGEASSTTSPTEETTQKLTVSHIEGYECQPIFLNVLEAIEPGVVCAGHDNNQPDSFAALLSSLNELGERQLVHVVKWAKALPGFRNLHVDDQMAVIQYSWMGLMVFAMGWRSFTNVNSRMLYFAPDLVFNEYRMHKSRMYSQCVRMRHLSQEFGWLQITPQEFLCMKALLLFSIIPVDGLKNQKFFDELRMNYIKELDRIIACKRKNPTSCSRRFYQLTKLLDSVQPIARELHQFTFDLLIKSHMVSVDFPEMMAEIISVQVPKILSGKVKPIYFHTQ

[1] = Half life in Lewis rat collagen-induced arthritis model at 3 to 30 mg/kg, po after 15 days; type: ADME, organism-based; design: dose 3-30 mg/kg, route oral; details: in vivo
Rattus norvegicus [2] = test: Antiinflammatory activity in Lewis rat collagen-induced arthritis model assessed as reduction of bone resorption at 30 mg/kg, po administered for 15 days; type: functional, organism-based; design: dose 30 mg/kg
How it was run: (§1)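 Female Lewis rats received collagen injected at the tail base, and disease developed over 14 d. Responding rats (groups of n = 10) were then dosed orally once daily for the next 15 d. Ankle/paw diameter was measured throughout the live phase and summarised as AUC. Hindpaw histology was scored blind from 0 (normal) to 5 (vehicle-level). Statistics used Student's t test vs vehicle, p < 0.01.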

[3] = Clearance in Sprague-Dawley rat at 3 mg/kg, iv; type: ADME, organism-based; design: dose 3 mg/kg, route intravenous; details: in vivo
How it was run: (§2)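 Cannulated male Sprague-Dawley rats, fasted overnight, given a single 3 mpk dose at t = 0. The iv vehicle was 20% microemulsion/80% DI water and the po vehicle CMC/tween in DI water. Plasma was analysed for parent compound by LC/MS-MS, and exposure, half-life, Vd, clearance and bioavailability were calculated.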

Rattus norvegicus [4] = test: Antiinflammatory activity in po dosed Lewis rat collagen-induced arthritis model assessed as reduction in ankle diameter administered for 15 days measured during compound dosing; type: functional, organism-based; how it was run: as §1
[5] = AUC in Sprague-Dawley rat at 3 mg/kg, po; type: ADME, organism-based; design: dose 3 mg/kg, route oral; details: plasma; how it was run: as §2
Rattus norvegicus [6] = test: Antiinflammatory activity in Lewis rat collagen-induced arthritis model assessed as reduction of joint inflammation at 30 mg/kg, po administered for 15 days; type: functional, organism-based; design: dose 30 mg/kg; how it was run: as §1
[7] = Half life in Sprague-Dawley rat at 3 mg/kg, iv; type: ADME, organism-based; design: dose 3 mg/kg, route intravenous; details: in vivo; how it was run: as §2
[8] = AUC in Sprague-Dawley rat at 3 mg/kg, iv; type: ADME, organism-based; design: dose 3 mg/kg, route intravenous; details: plasma; how it was run: as §2
[9] = molecular target: T2, Glucocorticoid receptor (Homo sapiens) (UniProt P04150); test: Transactivation of human glucocorticoid receptor expressed in HEK293 cells at 10 uM after 24 hrs by luciferase reporter gene assay relative to control; type: cell-based
T2 sequence (whole entry): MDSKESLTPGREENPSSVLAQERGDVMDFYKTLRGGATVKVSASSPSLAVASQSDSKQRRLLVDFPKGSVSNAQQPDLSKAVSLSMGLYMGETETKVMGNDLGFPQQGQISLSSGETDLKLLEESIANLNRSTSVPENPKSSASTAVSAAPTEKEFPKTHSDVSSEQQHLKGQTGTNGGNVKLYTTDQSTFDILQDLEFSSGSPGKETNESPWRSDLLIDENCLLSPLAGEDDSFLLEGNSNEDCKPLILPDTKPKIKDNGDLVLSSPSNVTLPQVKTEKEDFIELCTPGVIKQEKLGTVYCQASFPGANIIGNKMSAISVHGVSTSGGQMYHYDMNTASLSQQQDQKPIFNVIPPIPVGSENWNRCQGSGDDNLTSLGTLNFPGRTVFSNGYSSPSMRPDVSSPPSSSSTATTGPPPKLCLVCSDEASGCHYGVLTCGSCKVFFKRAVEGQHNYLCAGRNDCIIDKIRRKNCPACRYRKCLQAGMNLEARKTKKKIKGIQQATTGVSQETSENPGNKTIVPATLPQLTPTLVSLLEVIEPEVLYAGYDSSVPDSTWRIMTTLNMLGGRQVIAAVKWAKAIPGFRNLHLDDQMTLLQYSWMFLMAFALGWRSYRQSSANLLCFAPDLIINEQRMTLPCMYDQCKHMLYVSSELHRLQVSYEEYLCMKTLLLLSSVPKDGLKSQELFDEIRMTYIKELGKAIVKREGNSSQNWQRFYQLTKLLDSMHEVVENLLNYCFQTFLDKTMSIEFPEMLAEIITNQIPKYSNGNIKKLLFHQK
How it was run: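 HEK293 cells were transfected in DMEM with 5% charcoal-stripped FBS, using a CMV-hGR plasmid and a luciferase reporter driven by 2×GRE plus the TK promoter. After overnight incubation, cells were replated and exposed to compound for 24 h, then lysed for luciferase readout.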

Rattus norvegicus [10] = test: Antiinflammatory activity in po dosed Sprague-Dawley rat assessed as inhibition of carrageenan-induced IL-1beta secretion incubated for 2 hrs prior to carrageenan challenge measured after 5 hrs by ELISA; type: functional
How it was run: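 Male Sprague-Dawley rats (n = 5/group) were dosed at t = 0, and carrageenan was injected into the rear footpad at 2 h. At 5 h the animals were euthanised and the hindpaws weighed to measure edema. Paw exudate was assayed for IL-1β by ELISA.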

Rattus norvegicus [11] = test: Antiinflammatory activity in po dosed Sprague-Dawley rat assessed as inhibition of carrageenan-induced paw edema incubated for 2 hrs prior to carrageenan challenge measured after 5 hrs […]; type: functional
[12] = Antiinflammatory activity in PMA-differentiated human U937 cells assessed as inhibition of LPS-induced TNFalpha production incubated for 60 mins prior to LPS challenge measured after 24 hrs; type: functional, cell-based; details: U-937
How it was run: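 U-937 cells (100 000/well) were differentiated with 20 nM PMA overnight at 37 °C, then refed with PMA-free medium. Cells were pretreated with compound for 60 min, then stimulated with LPS (stock 400 ng/mL) for 24 h at 37 °C. Secreted TNFα was measured by EIA/RIA. Ten-point half-log dilutions were used, each concentration in triplicate.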

[13] = Tmax in Lewis rat collagen-induced arthritis model at 3 to 30 mg/kg, po after 15 days; type: ADME, organism-based; design: dose 3-30 mg/kg, route oral; details: in vivo

`CC/C(=C1/c2ccccc2COc2ccccc21)c1cccc(NS(C)(=O)=O)c1` gave a Ki (Androgen receptor) of 9.74 nM.

Work on `C/C(=C1/c2ccccc2COc2ccccc21)c1cccc(NS(C)(=O)=O)c1` yielded a Ki (Androgen receptor) of 5.98 nM.

`CS(=O)(=O)Nc1cccc(C=C2c3ccccc3CCc3ccccc32)c1` showed a Ki (Androgen receptor) of 418 nM.

With `CC/C(=C1\c2ccccc2OCc2cccc(OC)c21)c1cccc(NS(C)(=O)=O)c1` the half-life [1] was 1.4 h, the Activity (Rattus norvegicus [2]) was “Active” and the clearance [3] was 56 mL/min/kg. The Activity (Rattus norvegicus [4]) was “Dose-dependent effect”, the AUC [5] was 1300 ng·h/mL and the Activity (Rattus norvegicus [6]) was “Active”. The half-life [7] was 1.4 h, the AUC [8] was 1490 ng·h/mL and the Ki (Androgen receptor) was 239 nM. It also gave an Efficacy [9] of 53%, an ED50 (Rattus norvegicus [10]) of 1.7 mg/kg and an ED50 (Rattus norvegicus [11]) of 2.8 mg/kg. The IC50 [12] was 19.1 nM and the Tmax [13] was 1 h.
